Tests used:
[1] = test system: U266 cells; assay: Annexin V/propidium iodide double-staining assay; type: cell-based; conditions: 25 μM, 18 h
Method in brief: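 U266 cells exposed to DMSO vehicle or 25 μM test compound for 18 h, then washed in ice-cold PBS and stained with Annexin V-FITC/PI in binding buffer for 15 min at 37 °C in the dark. Flow cytometry counted at least 10,000 cells per sample. Means ± SD from three independent experiments.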

[2] = test system: Ero1L; conditions: cited from earlier work
[3] = test system: normal PBMCs; assay: Cell death in normal PBMCs; type: cell-based; conditions: data not shown
[4] = Solubility observations; type: physicochemical
[5] = target: T1, human Ero1α (Homo sapiens, UniProt Q96HE7, C104A/C131A/C166A); assay: Amplex Red/Ero1α catalytic assay; type: biochemical
T1 sequence (Q96HE7 22-468 C104A/C131A/C166A): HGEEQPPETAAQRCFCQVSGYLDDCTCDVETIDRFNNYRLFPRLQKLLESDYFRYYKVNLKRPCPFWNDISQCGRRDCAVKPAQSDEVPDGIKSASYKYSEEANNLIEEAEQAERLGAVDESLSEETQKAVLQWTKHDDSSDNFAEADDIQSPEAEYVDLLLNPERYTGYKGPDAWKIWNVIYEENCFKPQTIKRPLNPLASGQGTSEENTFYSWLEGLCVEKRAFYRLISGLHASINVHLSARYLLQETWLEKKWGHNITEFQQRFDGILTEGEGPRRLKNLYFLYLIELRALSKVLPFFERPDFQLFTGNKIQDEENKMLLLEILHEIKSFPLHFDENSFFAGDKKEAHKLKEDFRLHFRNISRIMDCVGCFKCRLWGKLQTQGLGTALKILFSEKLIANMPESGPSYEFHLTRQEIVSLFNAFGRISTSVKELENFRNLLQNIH
Method in brief: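 Hyperactive His-tagged human Ero1α (residues 22–468) expressed in E. coli BL21(DE3)RIL, Ni-NTA purified, oxidised with ferricyanide, monomeric gel-filtration fraction; 0.0625 mg/mL enzyme with HRP, 25 μM Amplex Red, human PDI (18–479) substrate 0.250–0.008 mg/mL, test compound 200–0.01 μM, 50 mM sodium phosphate pH 7.4; 30 min, 37 °C; fluorescence Ex 530/Em 590; two experiments in triplicate.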

[6] = test system: U266 cells; assay: Western blot analysis of ER stress markers; type: cell-based; conditions: U266, 2, 4 and 8 h
Method in brief: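 U266 lysates taken after 2, 4 and 8 h with DMSO or test compound, run on 8–10% SDS-PAGE and transferred to PVDF. Membranes blocked 1 h at room temperature in 5% milk/TBST, probed overnight at 4 °C for p-eIF2α, ATF4, ATF6 and β-actin, then HRP secondary for 1 h. Chemiluminescent detection; n=3 independent assays.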

SMILES: O=C(O)c1cc(N2N=C(C(F)(F)F)/C(=C/c3ccc(-c4ccccc4)o3)C2=O)ccc1Cl [EN460]
- Apoptosis (Annexin V positive cells) [1]: induces apoptosis
- Inhibition of the Ero1L enzyme [2]: low micromolar range
- Cell death in normal PBMCs [3]: sufficient to induce cell death
- Solubility [4]: poor solubility
- Reachable concentration in vitro ([4]; limited by poor solubility): ≤ 200 µM
- Mode of Ero1L inhibition ([5]; increasing substrate PDI with different EN460 concentrations): competitive
- Km ([5]; substrate PDI, with EN460): increased
- Vmax ([5]; substrate PDI, with EN460): largely stated the same
- ATF4 level [6]: modest increase
- full length ATF6 level [6]: reduced levels
- p-eIF2α level [6]: robust increase

SMILES: [N-]=[N+]=Nc1ccc(-c2ccc(/C=C3/C(=O)N(c4ccc(Cl)c(C(=O)O)c4)N=C3C(F)(F)F)o2)cc1 [PB-11, (E)-5-(4-((5-(4-azidophenyl)furan-2-yl)methylene)-5-oxo-3-(trifluoromethyl)-4,5-dihydro-1H-pyrazol-1-yl)-2-chlorobenzoic acid]
- Solubility in physiological buffers ([4]; e.g. PBS pH 7.4): less soluble

SMILES: [N-]=[N+]=Nc1cccc(-c2ccc(/C=C3/C(=O)N(c4ccc(Cl)c(C(=O)O)c4)N=C3C(F)(F)F)o2)c1 [PB-10, (E)-5-(4-((5-(3-azidophenyl)furan-2-yl)methylene)-5-oxo-3-(trifluoromethyl)-4,5-dihydro-1H-pyrazol-1-yl)-2-chlorobenzoic acid]
- Solubility [4]: comparable in solubility to EN460

SMILES: CC1=NN(c2ccc(C)cc2)C(=O)/C1=C/c1ccc(-c2ccc(C(=O)O)cc2)o1 [AN968]
- Activity against Ero1L (derivative screen, Supplementary Fig. 2) [5]: marginally active

SMILES: CC1=NN(c2ccccc2)C(=O)/C1=C/c1ccc(-c2cccc(Br)c2)o1 [AK968]
- Activity against Ero1L (derivative screen, Supplementary Fig. 2) [5]: inactive

From PMC6554731 (Bioorganic & medicinal chemistry, 2019)
